Data on 167 variants can be found in the RNAGym collection of RNA variant scans (doi:10.1126/science.aae0568).

B1: tRNA (parent)
chain: GUUCCGUUGGCGUAAUGGUAACGCGUCUCCCUCCUAAGGAGAAGACUGCGGGUUCGAGUCCCGUACGGAACG

Fewer inactive variants are shown than the library holds. Some results are limits rather than exact numbers.

This data set covers variants of B1. The data set can be described thus: yeast fitness relative to wild type (ratio to wild type); higher = fitter; tRNA-Arg(CCU), competitive growth, 37 C, YPD. Put shortly:
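Start and end populations of a pooled competition were compared by 100-nucleotide paired-end sequencing of gene amplicons. The Saccharomyces cerevisiae strains carried tRNA-Arg(CCU) gene variants at the native genomic locus, synthesised with a 3% per-site mutation rate at 69 sites, and competed in YPD at 37°C for 24 hours in six parallel replicates. Darwinian fitness relative to wild type was based on the change in genotype frequencies. Genotypes required ≥ 100 starting reads, and estimates < 0.5 were set to 0.5.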
For G17A C22G, the yeast fitness was 0.837. Turning to G17A C22A, the yeast fitness is 0.645.

Turning to U16G U53A U59A C66A, the yeast fitness was no more than 0.5.

G17C C22G C24A: the yeast fitness is no more than 0.5. Regarding G17A C27G G39C, the yeast fitness was no more than 0.5.

Turning to G17A C46A A65G, the yeast fitness was no more than 0.5. As for G17A G56C G58C, the figure is 0.585. As for G17C C24A U32C U47A G67C, the figure is no more than 0.5; as for G17C A42U C62U, 0.645. As for G17C C27A U32C C61A C66U, the figure is no more than 0.5; as for G17C A21G C33A C49U, no more than 0.5.

Regarding G17A G50C C60A, the yeast fitness is no more than 0.5. With G17A G52C, the yeast fitness was determined as 0.65. The same measure for G17A A57C G63A G67A: no more than 0.5. On to G17A U35G U59C, for which the yeast fitness was no more than 0.5.

As to G17A C22A G63A, the yeast fitness is no more than 0.5. As for G17A A21C C29G, the figure is 0.626; as for G17C A42U A70G, 0.653; as for G17A C34U G38A, 0.581. The same measure for U16G U54C: 0.704; for G17C A20G: 0.553.

Consider G17A A20U C24U A65U, for which the yeast fitness is no more than 0.5. Take G17C C24G G38C: the yeast fitness is no more than 0.5.

Take G17A C60A: the yeast fitness was no more than 0.5. As for G17A C27U, the figure is 0.711; as for G17A C27G, 0.535. As to G17A A40U G48A, the yeast fitness is no more than 0.5. For the variant G17C A20U C33G, the yeast fitness was no more than 0.5. G17C C24G G48C: the yeast fitness was no more than 0.5. As to G17C A21U, the yeast fitness was 0.559. As for G17A C27G C31A, the figure is no more than 0.5; as for G17C C27U U64C, no more than 0.5; as for G17C C24G C30U G50C, no more than 0.5. For G17C C22A U28C C66G G67C, the yeast fitness was no more than 0.5.

For the variant G17A C30U, the yeast fitness turned out to be 0.82. The same measure for G17A A20C G25A G68C: no more than 0.5; for G17C C27A C61G: no more than 0.5. As for G17A U54A G56C G68A, the figure is no more than 0.5; as for G17A U19A C30G, 0.66; as for U16G U35C G56C, no more than 0.5. On to G17C A21U A57U, for which the yeast fitness was 0.564. With G17A C31U C49G, the yeast fitness was no more than 0.5. For the variant G17A C49A, the yeast fitness stood at 0.677. The same measure for U16G U54C A69C: 0.718; for G17A C30G G48A U53C: no more than 0.5; for G17A U32C A40G A65C: no more than 0.5. Regarding G17A G25C A40U G63A, the yeast fitness was no more than 0.5. As for G17C C27U A37G A65G, the figure is no more than 0.5; as for G17A C27U U35C C61G, no more than 0.5. For the variant G17C A42C C60A, the yeast fitness was no more than 0.5.

For G17A U26C U28C A42C C66U, the yeast fitness is no more than 0.5. The same measure for G17A G23C U54A C61G: no more than 0.5; for G17A G51A G56C G58C: no more than 0.5; for G17C A45G: 0.546. Consider G17C A20G G51A, for which the yeast fitness is no more than 0.5. The same measure for G17C A43U G56A A70U: no more than 0.5; for G17A C31G G38C G63C: no more than 0.5. As for G17A C31G G44C A69U, the figure is 0.528; as for U16G U26G C29A A57C, no more than 0.5; as for G17C A20G C30G A65U, no more than 0.5. As for G17A C61A G63A, the figure is 0.66; as for G17A C29U A57G U59C, no more than 0.5. G17A U47G G67A A69C: the yeast fitness was 0.559. As for G17C C24G U28A C30U G52A, the figure is no more than 0.5; as for G17A C29U U35G A37C G38C C49G, 0.545; as for G17C A57U, 0.52. As for G17A C49U C62A, the figure is no more than 0.5; as for G17A A21U C34G G38C G56C, no more than 0.5; as for G17A U19C C34A A40G C66U, no more than 0.5. Consider G17A A45U G52A C61U, for which the yeast fitness is no more than 0.5. With G17A G18C G39C, the yeast fitness is 0.588. The same measure for G17A A21G: 0.765.

In the case of U16G U35A G51C C61U, the yeast fitness was no more than 0.5. Turning to G17C C22A C24G U28C C33A, the yeast fitness is no more than 0.5.

Take G17C C24G C34U C66U: the yeast fitness turned out to be 0.548. Take G17C A42U: the yeast fitness was found to be 0.703. Consider G17C A42G, for which the yeast fitness came out at 0.528. Take G17A C34A A40G C66U: the yeast fitness stood at 0.524.

Take G17A A57C: the yeast fitness was 0.581. The same measure for G17A A43G: 0.735. The same measure for G17A A43U: 0.81; for G17A A43C: 0.698; for G17C A21C C34G A37U U47C G68C: no more than 0.5. With G17A C22U C29A A36G A45U, the yeast fitness was no more than 0.5. Regarding G17A C29U C49A C62U, the yeast fitness is no more than 0.5. G17A U59A C66U: the yeast fitness is no more than 0.5. As for G17C C24A U47A G67C, the figure is 0.569; as for G17A C24G C29G A37U, no more than 0.5. Regarding G17A C34U, the yeast fitness was determined as 0.573.

As for G17A C34A, the yeast fitness was 0.595. As for U16G U28C G51A C55G, the figure is no more than 0.5; as for G17A A42C, 0.645; as for G17A A20G C27G A36C U53A, 0.639.

For G17C C24G C46G C66U, the yeast fitness was no more than 0.5.

U16G U47A: the yeast fitness stood at 0.781.

In the case of G17A C24A U35A, the yeast fitness is no more than 0.5.

Take G17A C34A C55G: the yeast fitness is no more than 0.5. As for G17A A21C C27U C33A A37C, the figure is 0.566; as for G17A A37U G38A, no more than 0.5. Regarding G17C C22U U32C C46U, the yeast fitness is no more than 0.5. The same measure for G17A G50A C61A: no more than 0.5; for G17A C29A G67C A69U: no more than 0.5; for G17A G58A A69C: 0.575. As for G17A U54C A70G, the figure is no more than 0.5; as for G17A C49G U53C, no more than 0.5; as for G17A U35A U54G, no more than 0.5.

Take U16G U59C C60G: the yeast fitness was no more than 0.5. The same measure for G17A U26G G51A: no more than 0.5; for G17C C24A A69C: 0.553. On to G17A C22U A45G, for which the yeast fitness is no more than 0.5. As for U16G U32G C46U, the figure is no more than 0.5. As for G17A C46G A70U, the yeast fitness was found to be 0.578.

Regarding G17A C60A C61A, the yeast fitness is no more than 0.5. The same measure for U16G U26G A36G: 0.58; for G17C A36U G44C: no more than 0.5; for G17A U35A G44A G50A: no more than 0.5. The same measure for G17C A45C G48A U59A A70C: no more than 0.5; for G17A A20C C49G: no more than 0.5; for G17C A65C: 0.67. Consider G17C A65U, for which the yeast fitness was found to be 0.649.

On to G17A G56A, for which the yeast fitness is 0.878. The same measure for G17C C27U A36G: 0.714.

For the variant G17A U26A C62U, the yeast fitness came out at 0.614. As for G17A A69U, the yeast fitness turned out to be 0.809. Take G17C A42U G44C A45U G58A: the yeast fitness was no more than 0.5. As for G17A G25C, the figure is 0.705; as for U16G U26G U54G, 0.743; as for G17A C30U G63C A65C, 0.529. Turning to G17A A20G U28A U35A, the yeast fitness turned out to be 0.561. For the variant G17C A37C A45U, the yeast fitness worked out at 0.659.

G17A C22A A45C G63C C66U: the yeast fitness was no more than 0.5.

Take U16G U54C C60A: the yeast fitness was no more than 0.5.

Consider G17A U54C, for which the yeast fitness was found to be 0.67. Consider G17C C22U U32C A40U A65G, for which the yeast fitness was no more than 0.5.

With G17A G18C A20G G39C, the yeast fitness was no more than 0.5. As for G17C A36U G48C U54C C60A U64G, the figure is no more than 0.5; as for G17C C22G A36C G39A A42G G63C, 0.842; as for G17A U19A G23A C31U C34A A43U, no more than 0.5.

With G17C C22U C29G G51C, the yeast fitness was no more than 0.5.

With G17A A36U C49U C62U, the yeast fitness was no more than 0.5. As for G17A C27G C29G A43G, the figure is 0.561. Turning to G17C A40U C66G, the yeast fitness is no more than 0.5. Take G17A C24G C27G G67A: the yeast fitness turned out to be 0.583. Consider G17A C24A C30U G41A A45C G58C, for which the yeast fitness was no more than 0.5.

Take G17C A37C A40C C61U: the yeast fitness was no more than 0.5. The same measure for G17A C24G C27G: 0.57; for G17A A37C U54A C55A C66G: no more than 0.5. The same measure for G17A A36G G44A U47C A70U: no more than 0.5. As for G17C A40G A42U C62U, the figure is no more than 0.5. With G17A A21C C29U G48A, the yeast fitness worked out at 0.652. Turning to G17A C34U A57U U64C, the yeast fitness is no more than 0.5. As to U16G U47A G52A, the yeast fitness was no more than 0.5.

G17A C24G C27G U59C A69U: the yeast fitness was no more than 0.5.

Regarding G17C A20C G39A, the yeast fitness is 0.528. Consider G17C A43U C62U, for which the yeast fitness is 0.632. The same measure for G17A G18A A20C A21G G50A C55G A69U: 0.642; for G17A C27G A36C U54A: 0.555; for U16G U32C A70G: 0.984. The same measure for G17A C24G C27G A69C: no more than 0.5; for G17A G38A C49A U54A: no more than 0.5; for G17A A37C A65C: no more than 0.5.

For G17C C22U U32C A40U C66U, the yeast fitness was no more than 0.5. Regarding G17A A20G C34A A40G C66U, the yeast fitness was no more than 0.5. On to G17A C22G C29U, for which the yeast fitness was no more than 0.5. As for G17A A21C U53A, the figure is no more than 0.5; as for G17A G18A A42C C61U, no more than 0.5; as for G17A C22U A43U, 0.639.
